Experimental data: ChEMBL document CHEMBL4052828, “Discovery of 4-((7H-Pyrrolo[2,3-d]pyrimidin-4-yl)amino)-N-(4-((4-methylpiperazin-1-yl)methyl)phenyl)-1H-pyrazole-3-carboxamide (FN-1501), an FLT3- and CDK-Kinase Inhibitor with Potentially High Efficiency against Acute Myelocytic Leukemia” (J Med Chem, 2018)
Activity calls are given as the source filed them. The calls are words filed in the database; no cut-off is given here.

How the values were obtained:
[1] = Intrinsic clearance in cynomolgus monkey liver microsomes by LC-MS/MS analysis; format: ADME, Macaca fascicularis, microsome; conditions: read-out: CLH
[2] = molecular target: T1, Receptor-type tyrosine-protein kinase FLT3 (Homo sapiens, UniProt P36888); assay: Inhibition of human FLT3 using EAIYAAPFAKKK as substrate preincubated for 20 mins followed by [gamma-33P]-ATP addition measure after 120 mins by filter binding method
T1 sequence (P36888 whole entry): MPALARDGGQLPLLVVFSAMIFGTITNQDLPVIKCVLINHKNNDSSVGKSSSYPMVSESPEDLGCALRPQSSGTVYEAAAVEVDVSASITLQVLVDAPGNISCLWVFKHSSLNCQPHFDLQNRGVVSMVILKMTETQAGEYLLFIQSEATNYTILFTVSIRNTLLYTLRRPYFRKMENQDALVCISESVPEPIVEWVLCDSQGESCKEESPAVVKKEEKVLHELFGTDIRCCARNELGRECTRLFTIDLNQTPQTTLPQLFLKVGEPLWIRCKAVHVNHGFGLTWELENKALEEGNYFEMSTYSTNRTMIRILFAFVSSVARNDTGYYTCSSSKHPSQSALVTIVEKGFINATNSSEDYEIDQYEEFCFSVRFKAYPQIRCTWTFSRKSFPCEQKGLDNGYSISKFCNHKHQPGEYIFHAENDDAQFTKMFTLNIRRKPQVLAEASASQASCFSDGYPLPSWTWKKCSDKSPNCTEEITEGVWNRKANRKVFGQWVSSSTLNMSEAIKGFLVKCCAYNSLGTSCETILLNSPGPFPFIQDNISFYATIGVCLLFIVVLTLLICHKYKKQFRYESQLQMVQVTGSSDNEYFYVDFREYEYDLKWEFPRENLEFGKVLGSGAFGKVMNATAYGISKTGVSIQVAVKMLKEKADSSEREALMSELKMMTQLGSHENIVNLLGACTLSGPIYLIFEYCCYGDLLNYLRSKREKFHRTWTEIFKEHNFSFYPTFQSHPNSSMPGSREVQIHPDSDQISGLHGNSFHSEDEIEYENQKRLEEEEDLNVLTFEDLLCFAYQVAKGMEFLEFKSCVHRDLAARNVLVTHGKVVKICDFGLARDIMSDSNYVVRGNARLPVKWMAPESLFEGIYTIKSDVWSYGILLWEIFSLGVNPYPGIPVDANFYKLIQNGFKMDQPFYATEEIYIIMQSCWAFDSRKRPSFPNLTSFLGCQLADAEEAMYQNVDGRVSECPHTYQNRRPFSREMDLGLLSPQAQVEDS
Summary of the method: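 Compound preincubated with kinase 20 min at room temperature. Filter-binding read-out, curve-fitted IC50; mean ± SD of three independent experiments.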

MV4-11 [3] = assay: Induction of apoptosis in human MV4-11 cells assessed as late apoptotic cells at 0.5 uM after 24 hrs by annexin V-FITC/propidium iodide staining-based flow cytometric method (reference value: 2.54%); format: functional
[4] = Intrinsic clearance in human liver microsomes by LC-MS/MS analysis; format: ADME, microsome; conditions: read-out: CLH
MV4-11 [5] = assay: Growth inhibition of human MV4-11 cells after 72 hrs by CellTiter-Glo assay; format: functional, cell-based; conditions: MV4-11, 72 h
Summary of the method: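 MV4-11 cells grown in IMDM with 10% FBS, 2% L-glutamine and 1% pen/strep at 37 °C, 5% CO2. Seeded at 10000 cells/well and exposed to compound at various concentrations for 72 h. Viability read by CellTiter-Glo luminescence.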

[6] = molecular target: Receptor-type tyrosine-protein kinase FLT3 (Homo sapiens) (UniProt P36888); assay: Inhibition of FLT3 phosphorylation in human MV4-11 cells assessed as decrease in AKT phosphorylation at 0.02 to 1 uM after 24 hrs by Western blot analysis; format: cell-based
Summary of the method: (§1)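 MV4-11 cells treated with increasing concentrations of compound for 24 h. Lysates immunoblotted for phosphorylated FLT3, STAT5, ERK, AKT and Rb.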

[7] = Terminal half life in human liver microsomes by LC-MS/MS analysis; format: ADME, microsome; conditions: read-out: beta t1/2 (converted)
Summary of the method: (§2)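 Metabolic stability measured by incubating compound in human, rat, mouse, dog and monkey liver microsomes. Terminal t1/2 determined.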

[8] = Intrinsic clearance in rat liver microsomes by LC-MS/MS analysis; format: ADME, microsome; conditions: read-out: CLH
MV4-11 [9] = assay: Induction of apoptosis in human MV4-11 cells assessed as late apoptotic cells at 1 uM after 24 hrs by annexin V-FITC/propidium iodide staining-based flow cytometric method (reference value: 2.54%); format: functional
MGC-803 = assay: Growth inhibition of human MGC803 cells after 72 hrs by CellTiter-Glo assay; format: functional; conditions: MGC-803, 72 h
CDK6/cyclin D1 = CDK6/cyclin D1 (Homo sapiens, UniProt Q00534); assay: Inhibition of human CDK6/Cyclin D1 using RB protein as substrate preincubated for 20 mins followed by [gamma-33P]-ATP addition measure after 120 mins by filter binding method; format: protein-complex assay
CDK6/cyclin D1, sequence (P24385 whole entry): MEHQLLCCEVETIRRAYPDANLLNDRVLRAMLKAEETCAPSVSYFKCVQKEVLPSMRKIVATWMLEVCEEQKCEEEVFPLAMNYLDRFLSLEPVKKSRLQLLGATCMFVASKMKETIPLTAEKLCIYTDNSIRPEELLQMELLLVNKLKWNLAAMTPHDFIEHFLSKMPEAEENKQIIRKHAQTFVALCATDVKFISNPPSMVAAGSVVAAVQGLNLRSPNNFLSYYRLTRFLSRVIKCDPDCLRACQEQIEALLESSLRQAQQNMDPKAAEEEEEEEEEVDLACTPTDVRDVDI
CDK6/cyclin D1, sequence (Q00534 whole entry): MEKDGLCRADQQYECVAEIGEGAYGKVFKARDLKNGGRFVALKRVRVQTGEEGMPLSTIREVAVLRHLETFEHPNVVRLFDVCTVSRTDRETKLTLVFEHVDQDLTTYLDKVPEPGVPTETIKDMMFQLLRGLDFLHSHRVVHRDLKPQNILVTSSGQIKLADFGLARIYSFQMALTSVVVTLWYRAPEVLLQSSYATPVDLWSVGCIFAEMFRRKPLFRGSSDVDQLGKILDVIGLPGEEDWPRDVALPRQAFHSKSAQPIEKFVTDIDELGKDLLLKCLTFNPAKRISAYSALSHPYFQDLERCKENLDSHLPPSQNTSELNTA
Summary of the method: (§3)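 Compound preincubated with kinase 20 min at room temperature. Reaction started with 10 μM [γ-33P]ATP and run 120 min at 25°C. Filter-binding read-out, curve-fitted IC50; mean ± SD of three independent experiments.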

HCT-116 [10] = assay: Cell cycle arrest in human HCT116 cells assessed as accumulation at G2/M phase at 0.1 to 1 uM after 24 hrs by propidium iodide/BrdU staining-based flow cytometric method; format: functional
Summary of the method: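 Cells treated with compound for 24 h, then fixed. Double-stained with propidium iodide and BrdU for flow cytometric analysis of cell cycle distribution.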

Homo sapiens = organism: Homo sapiens; assay: Inhibition of CDK in human MV4-11 cells assessed as decrease in Rb phosphorylation at Ser807/811 after 24 hrs by Western blot analysis; format: cell-based; summary of the method: as §1
[11] = Terminal half life in mouse liver microsomes by LC-MS/MS analysis; format: ADME, microsome; conditions: read-out: beta t1/2 (converted); summary of the method: as §2
MV4-11 [12] = assay: Induction of apoptosis in human MV4-11 cells at 2 uM after 24 hrs by annexin V-FITC/propidium iodide staining-based flow cytometric method; format: functional, cell-based
[13] = molecular target: Receptor-type tyrosine-protein kinase FLT3 (Homo sapiens) (UniProt P36888); assay: Inhibition of FLT3 phosphorylation in human MV4-11 cells at 0.02 to 1 uM after 24 hrs by Western blot analysis; format: cell-based; summary of the method: as §1
MV4-11 [14] = assay: Antitumor activity against human MV4-11 cells xenografted in nu/nu mouse assessed as tumor regression at 30 mg/kg, iv qd measured on day 21 relative to vehicle-treated control; format: functional
HCT-116 [15] = assay: Growth inhibition of human HCT116 cells after 72 hrs by CellTiter-Glo assay; format: functional; conditions: HCT-116, 72 h
MV4-11 [16] = assay: Induction of apoptosis in human MV4-11 cells assessed as early apoptotic cells at 2 uM after 24 hrs by annexin V-FITC/propidium iodide staining-based flow cytometric method (reference value: 3.54%); format: functional
MV4-11 [17] = assay: Induction of apoptosis in human MV4-11 cells assessed as late apoptotic cells at 2 uM after 24 hrs by annexin V-FITC/propidium iodide staining-based flow cytometric method (reference value: 2.54%); format: functional
[18] = Toxicity in ICR mouse administered via gavage measured for 12 days; conditions: in vivo, po
[19] = molecular target: Cyclin-dependent kinase 4/cyclin D1 (Homo sapiens, UniProt P11802); assay: Inhibition of human CDK4/Cyclin D1 using RB protein as substrate preincubated for 20 mins followed by [gamma-33P]-ATP addition measure after 120 mins by filter binding method; format: protein-complex assay; summary of the method: as §3
Cyclin-dependent kinase 4/cyclin D1, sequence (P11802 whole entry): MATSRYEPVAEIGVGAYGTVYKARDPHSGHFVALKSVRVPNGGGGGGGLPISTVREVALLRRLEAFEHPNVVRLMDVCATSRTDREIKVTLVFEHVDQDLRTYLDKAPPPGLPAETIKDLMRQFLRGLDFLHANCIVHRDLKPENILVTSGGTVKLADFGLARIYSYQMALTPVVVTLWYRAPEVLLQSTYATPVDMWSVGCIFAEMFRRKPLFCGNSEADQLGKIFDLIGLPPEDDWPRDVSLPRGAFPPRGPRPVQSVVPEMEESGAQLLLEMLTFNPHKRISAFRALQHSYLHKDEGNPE
Cyclin-dependent kinase 4/cyclin D1, sequence (P24385 whole entry, further chain): as the sequence (P24385 whole entry) above

CN1CCN(Cc2ccc(NC(=O)c3n[nH]cc3Nc3ncnc4[nH]ccc34)cc2)CC1
CLint scaled [1]: 36.5 mL/min/kg | IC50 [2]: 0.27 to 0.28 nM | Activity (MV4-11 [3]): 13.44% | CLint scaled [4]: 13.3 mL/min/kg | IC50 (MV4-11 [5]): 8 nM | inhibition [6]: Active | half-life [7]: 1.72 h | CLint scaled [8]: 40.3 mL/min/kg | Activity (MV4-11 [9]): 14.79% | GI50 (MGC-803): 370 nM | IC50 (CDK6/cyclin D1): 1.96 nM | Activity (HCT-116 [10]): Active | inhibition (Homo sapiens): Dose-dependent effect | half-life [11]: 0.66 h | Activity (MV4-11 [12]): Dose-dependent effect | inhibition [13]: Active | Activity (MV4-11 [14]): 78.95% | GI50 (HCT-116 [15]): 90 nM | Activity (MV4-11 [16]): 54.13% | Activity (MV4-11 [17]): 24.17% | LD50 at 288 h [18]: 186 mg/kg | IC50 [19]: 0.85 nM
